From ChEMBL document CHEMBL1806421, “Design, synthesis and biological evaluation of urea derivatives from o-hydroxybenzylamines and phenylisocyanate as potential FabH inhibitors” (Bioorg Med Chem, 2011)
In brackets after ≈: the same amount, converted by molar mass.

Key:
Staphylococcus aureus = test: Antibacterial activity against Staphylococcus aureus after 24 hrs by MTT assay; format: functional
In short: (§1)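 MIC by MTT colorimetry in Mueller-Hinton medium. Inoculum was about 10⁵ cfu/mL, added to serial dilutions made from DMSO solutions, then incubated at 37 °C for 24 h. MTT in PBS (0.01 mol/L, pH 7.4; 2 mg/mL) was added to each well. Dye was extracted with isopropanol containing 5% 1 mol/L HCl for 12 h at room temperature, and OD was read at 550 nm.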

Escherichia coli = test: Antibacterial activity against Escherichia coli ATCC 35218 after 24 hrs by MTT assay; format: functional; conditions: ATCC 35218, 24 h; in short: as §1
Bacillus subtilis = test: Antibacterial activity against Bacillus subtilis after 24 hrs by MTT assay; format: functional; in short: as §1
Pseudomonas fluorescens = test: Antibacterial activity against Pseudomonas fluorescens after 24 hrs by MTT assay; format: functional; in short: as §1
[1] = target: T1, 3-oxoacyl-[acyl-carrier-protein] synthase 3 (Escherichia coli, UniProt C3TDZ2); test: Inhibition of Escherichia coli FabH expressed in Escherichia coli DH10B cells assessed as incorporation of 3H signal in the product after 25 mins by liquid scintillation
T1 sequence (C3TDZ2 whole entry): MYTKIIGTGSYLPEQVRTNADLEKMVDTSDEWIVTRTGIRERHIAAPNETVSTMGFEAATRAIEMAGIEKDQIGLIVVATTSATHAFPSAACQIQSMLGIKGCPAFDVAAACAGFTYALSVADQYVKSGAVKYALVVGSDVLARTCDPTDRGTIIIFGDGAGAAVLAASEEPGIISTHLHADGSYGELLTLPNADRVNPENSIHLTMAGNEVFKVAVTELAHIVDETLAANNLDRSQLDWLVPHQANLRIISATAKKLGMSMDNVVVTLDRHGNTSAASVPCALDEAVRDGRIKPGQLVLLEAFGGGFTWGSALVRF
In short: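 Native E. coli FabH was expressed from pET30 in DH10B and purified by Q-Sepharose, MonoQ and hydroxyapatite chromatography at 4 °C. Reaction used 20 mM Na₂HPO₄ pH 7.0, 0.5 mM DTT, holo-ACP and 1 nM FabH. It was stopped with ice-cold 50% TCA (5 min on ice) and the protein pelleted. ³H incorporation was read by liquid scintillation. Inhibitors came from DMSO stock, with final DMSO ≤2%.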

[2] = Toxicity in erythrocytes assessed as hemolytic activity; format: cell-based; conditions: erythrocyte

| SMILES | MIC (Staphylococcus aureus) [µg/mL] | MIC (Escherichia coli) [µg/mL] | MIC (Bacillus subtilis) [µg/mL] | MIC (Pseudomonas fluorescens) [µg/mL] | IC50 [1] [µM] | LC30 [2] [µg/mL] |
| --- | --- | --- | --- | --- | --- | --- |
| Oc1ccc(Br)cc1CNc1ccc(F)cc1 | 12.5 (≈ 42.2 µM) | 12.5 (≈ 42.2 µM) | 50 (≈ 169 µM) | 25 (≈ 84.4 µM) |  |  |
| O=C(Nc1ccccc1)N(Cc1cc(Br)cc(Br)c1O)c1ccc(F)cc1 | 12.5 (≈ 25.3 µM) | 6.25 (≈ 12.6 µM) | 12.5 (≈ 25.3 µM) | 25 (≈ 50.6 µM) | 71.7 | > 10000 |
| O=C(Nc1ccccc1)N(Cc1cc(Br)ccc1O)c1ccccc1F | 50 (≈ 120 µM) | 12.5 (≈ 30.1 µM) | 25 (≈ 60.2 µM) | 25 (≈ 60.2 µM) | 37.4 | > 10000 |
| Oc1c(Br)cc(Br)cc1CNc1ccc(Br)cc1 | 50 (≈ 115 µM) | 25 (≈ 57.3 µM) | 50 (≈ 115 µM) | 50 (≈ 115 µM) |  |  |
| COc1ccc(N(Cc2cc(Br)cc(Br)c2O)C(=O)Nc2ccccc2)cc1 | 50 (≈ 98.8 µM) | 12.5 (≈ 24.7 µM) | 50 (≈ 98.8 µM) | 25 (≈ 49.4 µM) |  |  |
| Nc1ccn([C@H]2CC[C@@H](COP(=O)(O)O)O2)c(=O)n1 |  |  |  |  | 2.1 | > 10000 |
| Oc1ccc(Br)cc1CNc1ccccc1F | 25 (≈ 84.4 µM) | 25 (≈ 84.4 µM) | 50 (≈ 169 µM) | 6.25 (≈ 21.1 µM) |  |  |
| Cc1ccc(NCc2cc(Br)cc(Br)c2O)cc1 | 50 (≈ 135 µM) | 50 (≈ 135 µM) | 50 (≈ 135 µM) | 50 (≈ 135 µM) |  |  |
| Oc1c(Br)cc(Br)cc1CNc1ccc(Cl)cc1 | 12.5 (≈ 31.9 µM) | 25 (≈ 63.9 µM) | 12.5 (≈ 31.9 µM) | 12.5 (≈ 31.9 µM) |  |  |
| O=C(Nc1ccccc1)N(Cc1cc(Br)cc(Br)c1O)c1ccc(Br)cc1 | 25 (≈ 45 µM) | 12.5 (≈ 22.5 µM) | 50 (≈ 90.1 µM) | 25 (≈ 45 µM) |  |  |
| O=C(Nc1ccccc1)N(Cc1cc(Br)ccc1O)c1ccccc1Cl | 3.13 (≈ 7.25 µM) | 6.25 (≈ 14.5 µM) | 6.25 (≈ 14.5 µM) | 25 (≈ 57.9 µM) | 21.8 | > 10000 |
| Oc1ccc(Br)cc1CNc1ccc(Br)cc1 | 25 (≈ 70 µM) | 25 (≈ 70 µM) | 25 (≈ 70 µM) | 12.5 (≈ 35 µM) |  |  |
| Cc1ccc(N(Cc2cc(Br)cc(Br)c2O)C(=O)Nc2ccccc2)cc1 | 6.25 (≈ 12.8 µM) | 50 (≈ 102 µM) | 50 (≈ 102 µM) | 50 (≈ 102 µM) |  |  |
| O=C(Nc1ccccc1)N(Cc1cc(Br)ccc1O)c1ccc(F)cc1 | 3.13 (≈ 7.54 µM) | 1.56 (≈ 3.76 µM) | 6.25 (≈ 15.1 µM) | 6.25 (≈ 15.1 µM) | 6.6 | > 10000 |
| Oc1ccc(Br)cc1CNc1ccccc1Br | 50 (≈ 140 µM) | 25 (≈ 70 µM) | 50 (≈ 140 µM) | 25 (≈ 70 µM) |  |  |
| O=C(Nc1ccccc1)N(Cc1cc(Br)ccc1O)c1ccccc1Br | 25 (≈ 52.5 µM) | 12.5 (≈ 26.3 µM) | 6.25 (≈ 13.1 µM) | 25 (≈ 52.5 µM) | 56.4 | > 10000 |
| O=C(Nc1ccccc1)N(Cc1cc(Br)ccc1O)c1ccc(Cl)cc1 | 1.56 (≈ 3.61 µM) | 1.56 (≈ 3.61 µM) | 6.25 (≈ 14.5 µM) | 3.13 (≈ 7.25 µM) | 4.7 | > 10000 |

| SMILES | MIC (Staphylococcus aureus) [µg/mL] | MIC (Escherichia coli) [µg/mL] | MIC (Bacillus subtilis) [µg/mL] | MIC (Pseudomonas fluorescens) [µg/mL] | IC50 [1] [µM] | LC30 [2] [µg/mL] |
| --- | --- | --- | --- | --- | --- | --- |
| O=C(Nc1ccccc1)N(Cc1cc(Br)ccc1O)c1ccc(Br)cc1 | 12.5 (≈ 26.3 µM) | 6.25 (≈ 13.1 µM) | 12.5 (≈ 26.3 µM) | 12.5 (≈ 26.3 µM) | 41 | > 10000 |
| O=C(Nc1ccccc1)N(Cc1cc(Br)cc(Br)c1O)c1ccccc1F | 25 (≈ 50.6 µM) | 50 (≈ 101 µM) | 50 (≈ 101 µM) | 12.5 (≈ 25.3 µM) |  |  |
| Oc1c(Br)cc(Br)cc1CNc1ccccc1Br | 50 (≈ 115 µM) | 12.5 (≈ 28.7 µM) | 50 (≈ 115 µM) | 50 (≈ 115 µM) |  |  |
| NC[C@H]1O[C@H](O[C@H]2[C@H](O)[C@@H](O[C@H]3O[C@H](CO)[C@@H](O)[C@H](N)[C@H]3O)[C@H](N)C[C@@H]2N)[C@H](N)[C@@H](O)[C@@H]1O [BEKANAMYCIN] | 1.56 (≈ 3.23 µM) | 3.13 (≈ 6.47 µM) | 1.56 (≈ 3.23 µM) | 3.13 (≈ 6.47 µM) |  |  |
| O=C(Nc1ccccc1)N(Cc1cc(Br)cc(Br)c1O)c1ccc(Cl)cc1 | 6.25 (≈ 12.2 µM) | 3.13 (≈ 6.13 µM) | 25 (≈ 49 µM) | 12.5 (≈ 24.5 µM) | 10.1 | > 10000 |
| COc1ccc(NCc2cc(Br)cc(Br)c2O)cc1 | 50 (≈ 129 µM) | 50 (≈ 129 µM) | 25 (≈ 64.6 µM) | 50 (≈ 129 µM) |  |  |
| Cc1ccc(N(Cc2cc(Br)ccc2O)C(=O)Nc2ccccc2)cc1 | 50 (≈ 122 µM) | 50 (≈ 122 µM) | 12.5 (≈ 30.4 µM) | 50 (≈ 122 µM) |  |  |
| Oc1ccc(Br)cc1CNc1ccccc1Cl | 6.25 (≈ 20 µM) | 12.5 (≈ 40 µM) | 50 (≈ 160 µM) | 25 (≈ 80 µM) |  |  |
| O=C(Nc1ccccc1)N(Cc1cc(Br)cc(Br)c1O)c1ccccc1Br | 50 (≈ 90.1 µM) | 50 (≈ 90.1 µM) | 50 (≈ 90.1 µM) | 6.25 (≈ 11.3 µM) |  |  |
| Oc1c(Br)cc(Br)cc1CNc1ccccc1F | 25 (≈ 66.7 µM) | 50 (≈ 133 µM) | 50 (≈ 133 µM) | 50 (≈ 133 µM) |  |  |
| Oc1c(Br)cc(Br)cc1CNc1ccccc1Cl | 25 (≈ 63.9 µM) | 25 (≈ 63.9 µM) | 6.25 (≈ 16 µM) | 50 (≈ 128 µM) |  |  |
| Oc1ccc(Br)cc1CNc1ccc(Cl)cc1 | 6.25 (≈ 20 µM) | 6.25 (≈ 20 µM) | 25 (≈ 80 µM) | 12.5 (≈ 40 µM) |  |  |
| COc1ccc(NCc2cc(Br)ccc2O)cc1 | 50 (≈ 162 µM) | 50 (≈ 162 µM) | 50 (≈ 162 µM) | 50 (≈ 162 µM) |  |  |
| COc1ccc(N(Cc2cc(Br)ccc2O)C(=O)Nc2ccccc2)cc1 | 12.5 (≈ 29.3 µM) | 25 (≈ 58.5 µM) | 50 (≈ 117 µM) | 50 (≈ 117 µM) |  |  |
| Oc1c(Br)cc(Br)cc1CNc1ccc(F)cc1 | 50 (≈ 133 µM) | 50 (≈ 133 µM) | 50 (≈ 133 µM) | 12.5 (≈ 33.3 µM) |  |  |
| Cc1ccc(NCc2cc(Br)ccc2O)cc1 | 50 (≈ 171 µM) | 50 (≈ 171 µM) | 50 (≈ 171 µM) | 50 (≈ 171 µM) |  |  |
| O=C(Nc1ccccc1)N(Cc1cc(Br)cc(Br)c1O)c1ccccc1Cl | 12.5 (≈ 24.5 µM) | 6.25 (≈ 12.2 µM) | 50 (≈ 97.9 µM) | 25 (≈ 49 µM) | 51.5 | > 10000 |
